Assay results taken from ChEMBL document CHEMBL4346745, “Urea moiety as amide bond mimetic in peptide-like inhibitors of VEGF-A165/NRP-1 complex” (Bioorg Med Chem Lett, 2019).
Numbered stars: 1 amine (or outer) side, 2 acyl side, 3 side chain; on linkers, the order of the positions; unused ones are H or OH. Square brackets hold non-standard residues; d marks the D form. Side chains are listed from the residue outwards. Peptide text beside a SMILES is read from it. * marks the point of attachment. X1 = N=C(N)NCCC[C@H](N)CN*; ΔPro = O=C(O)[C@@H]1C=CCN1; Dab = NCC[C@H](N)C(=O)O; CO = O=C([*:1])[*:2]

How the values were obtained:
[1] = Retention time in human plasma treated with 1 uM (S)-5-guanidino-2-((S)-1-((6S,15S,18R)-1,6,15-triamino-18-(2-aminoethyl)-1-imino-9,16-dioxo-2,8,10,17-tetraazanonadecane)-2,3-dihydro-1H-pyrrole-2-carboxamido)pentanoic acid at 1 uM after 96 hrs by LC-MS analysis; format: ADME, cell-free
Summary of the method: (§1)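 Compounds incubated in human plasma at 37 °C; aliquots withdrawn at selected time intervals up to 96 h and analysed by RP-HPLC and LC-MS to follow parent loss and the fragments formed.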

[2] = Retention time in human plasma treated with 1 uM (S)-2-((S)-1-((S)-1-((S)-2-amino-6-(3-((S)-2-amino-5-guanidinopentyl)ureido)hexanoyl)pyrrolidine-2-carbonyl)pyrrolidine-2-carboxamido)-5-guanidinopentanoic acid at 1 uM after 96 hrs by LC-MS analysis; format: ADME, cell-free; summary of the method: as §1
[3] = target: Neuropilin-1 (Homo sapiens, UniProt O14786); assay: Inhibition of biotinylated human VEGF-A165 binding to recombinant human NRP1 receptor after 2 hrs by chemiluminescence analysis relative to control
Neuropilin-1, sequence (O14786 whole entry): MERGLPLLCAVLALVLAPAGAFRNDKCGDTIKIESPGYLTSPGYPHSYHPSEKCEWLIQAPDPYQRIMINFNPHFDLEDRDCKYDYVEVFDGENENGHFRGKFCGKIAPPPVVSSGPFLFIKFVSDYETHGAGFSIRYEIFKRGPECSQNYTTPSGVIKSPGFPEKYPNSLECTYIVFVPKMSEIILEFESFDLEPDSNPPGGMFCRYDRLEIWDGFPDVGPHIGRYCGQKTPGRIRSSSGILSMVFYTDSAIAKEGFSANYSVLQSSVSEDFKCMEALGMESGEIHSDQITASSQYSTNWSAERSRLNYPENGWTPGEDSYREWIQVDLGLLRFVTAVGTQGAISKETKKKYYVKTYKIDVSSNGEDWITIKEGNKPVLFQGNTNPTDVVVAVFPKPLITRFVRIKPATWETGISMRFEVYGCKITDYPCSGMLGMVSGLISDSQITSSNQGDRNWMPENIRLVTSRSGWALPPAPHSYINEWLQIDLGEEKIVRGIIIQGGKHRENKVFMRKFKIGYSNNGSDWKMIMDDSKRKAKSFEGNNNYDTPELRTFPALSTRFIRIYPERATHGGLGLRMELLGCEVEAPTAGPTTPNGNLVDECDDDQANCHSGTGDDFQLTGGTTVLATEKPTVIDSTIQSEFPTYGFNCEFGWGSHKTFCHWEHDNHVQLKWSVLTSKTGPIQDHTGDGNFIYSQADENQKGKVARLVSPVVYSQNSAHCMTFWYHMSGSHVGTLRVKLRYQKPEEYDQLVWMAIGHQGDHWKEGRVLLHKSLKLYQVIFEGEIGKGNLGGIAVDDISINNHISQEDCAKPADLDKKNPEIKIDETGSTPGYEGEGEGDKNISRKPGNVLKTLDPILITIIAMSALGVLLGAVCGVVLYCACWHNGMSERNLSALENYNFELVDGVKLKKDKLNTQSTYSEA
Summary of the method: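 ELISA-like competition format with chemiluminescent read-out of VEGF-A165 bound to NRP-1 in the presence of test peptidomimetic.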

[4] = Drug metabolism in human plasma assessed as (S)-2-amino-6-(3-((S)-2-amino-5-guanidinopentyl)ureido)hexanoic acid metabolite formation at 1 uM after 96 hrs by LC-MS analysis; format: ADME, cell-free; summary of the method: as §1
[5] = Metabolic stability in human plasma assessed as compound remaining at 1 uM after 96 hrs by RP-HPLC and LC-MS analysis relative to control; format: ADME, cell-free; details: read-out: Stability; summary of the method: as §1
[6] = Stability in human plasma assessed as enzymatic cleavage of Lys(epsilon)-Arg(U) bond at 1 uM after 96 hrs by LC-MS analysis; format: ADME, cell-free; summary of the method: as §1

| Structure (SMILES) | Retention_time [1] [min] | IC50 [3] [µM] | also measured |
| --- | --- | --- | --- |
| N=C(N)NCCC[C@H](N)CNC(=O)NCCCC[C@H](N)C(=O)N[C@H](CCN)C(=O)N1C2CCCCC2C[C@H]1C(=O)N[C@@H](CCCNC(=N)N)C(=O)O (stereo not given in full) | – | 5.4 | – |
| N=C(N)NCCC[C@H](NC(=O)[C@@H]1C=CCN1C(=O)[C@@H](N)CCN)C(=O)O (H-[Dab]-[ΔPro]-Arg-OH) | 0.98 | – | – |
| N=C(N)NCCC[C@H](N)CNC(=O)NCCCC[C@H](N)C(=O)N1CCC[C@H]1C(=O)N1CCC[C@H]1C(=O)N[C@@H](CCCNC(=N)N)C(=O)O (H-K([CO-X1])PPR-OH) | – | 7.7 | Drug metabolism [4]: Metabolite_Detected; remaining at 96 h, 1 µM [5]: 40 to 45%; Stability [6]: Stable |
| N=C(N)NCCC[C@H](N)CNC(=O)NCCCC[C@H](N)C(=O)N[C@H](CCN)C(=O)N1CC[C@H]1C(=O)N[C@@H](CCCNC(=N)N)C(=O)O | – | 26 | – |

Now from value to compound, other results behind:

| Retention_time [1] [min] | IC50 [3] [µM] | Structure (SMILES) | also measured |
| --- | --- | --- | --- |
| 2.92 | – | N=C(N)NCCC[C@H](N)CNC(=O)NCCCC[C@H](N)C(=O)O | Retention_time [2]: 3 min |
| 9.02 | – | N=C(N)NCCC[C@H](N)CNC(=O)NCCCC[C@H](N)C(=O)N[C@@H](CCN)C(=O)N1CC=C[C@H]1C(=O)O | – |
